Test results reported in ChEMBL document CHEMBL4689842, “EUbOPEN Chemogenomics Library wave 1” (2021).

How the values were obtained:
Assay type in all cases: toxicity, cell-based
Fibroblast = experiment: Multiplex assay against human fibroblast
In short: (§1)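 Cells were classed with CellPathfinder machine-learning gating, first as Hoechst high-intensity objects or normal cells, then (normal cells) as healthy, pyknosed or fragmented nuclei, and finally (pyknosed cells) as mitotic or apoptotic. Staining of live cells at seeding used Hoechst33342, BioTracker Green Microtubule Cytoskeleton Dye, MitoTracker Red and Annexin V Alexa Fluor 680, with imaging on a CQ1 microscope at 37°C and 5% CO2 after compound addition. Tubulin, mitochondrial-mass and membrane-permeability phenotypes are per cents of healthy-nucleus cells.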

HEK-293T = experiment: Multiplex assay against HEK293T; details: human; in short: as §1
U2OS = experiment: Multiplex assay against U2OS; details: human; in short: as §1
[1] = 12 h, 1 µM, compound concentration 1 uM, replicate 1
[2] = 12 h, 1 µM, compound concentration 1 uM, replicate 2
[3] = 12 h, 10 µM, compound concentration 10 uM, replicate 1
[4] = 12 h, 10 µM, compound concentration 10 uM, replicate 2
[5] = 24 h, 1 µM, compound concentration 1 uM, replicate 1
[6] = 24 h, 1 µM, compound concentration 1 uM, replicate 2
[7] = 24 h, 10 µM, compound concentration 10 uM, replicate 1
[8] = 24 h, 10 µM, compound concentration 10 uM, replicate 2
[9] = 48 h, 1 µM, compound concentration 1 uM, replicate 1
[10] = 48 h, 1 µM, compound concentration 1 uM, replicate 2
[11] = 48 h, 10 µM, compound concentration 10 uM, replicate 1
[12] = 48 h, 10 µM, compound concentration 10 uM, replicate 2

## CC(C)C[C@H](NC(=O)[C@H](Cc1ccccc1)NC(=O)CNC(=O)CNC(=O)[C@@H](N)Cc1ccc(O)cc1)C(=O)O [ENKEPHALIN]
Fibroblast; [1]
  Population Apoptotic (%): 68%
  Population Healthy Nuclei (%): 53%
  Population Membrane Permeable-Phenotype (%): 26%
  Population Mitotic Cells (%): 31%
  Population Pyknosed Nuclei (%): 20%
  Population Tubulin-Different-Phenotype (%): 57%
  Total Cell Count: 95
Fibroblast; [2]
  Population Healthy Nuclei (%): 82%
  Population Pyknosed Nuclei (%): 5%
  Population Tubulin-Different-Phenotype (%): 34%
  Total Cell Count: 70
Fibroblast; [3]
  Population Apoptotic (%): 76%
  Population Healthy Nuclei (%): 39%
  Population Membrane Permeable-Phenotype (%): 27%
  Population Mitotic Cells (%): 23%
  Population Pyknosed Nuclei (%): 32%
  Total Cell Count: 130
Fibroblast; [4]
  Population Healthy Nuclei (%): 86%
  Population Tubulin-Different-Phenotype (%): 11%
  Total Cell Count: 62
Fibroblast; [5]
  Population Healthy Nuclei (%): 47%
  Population Membrane Permeable-Phenotype (%): 23%
  Population Pyknosed Nuclei (%): 26%
  Population Tubulin-Different-Phenotype (%): 34%
  Total Cell Count: 111
Fibroblast; [6]
  Population Healthy Nuclei (%): 84%
  Population Pyknosed Nuclei (%): 5%
  Population Tubulin-Different-Phenotype (%): 31%
  Total Cell Count: 68
Fibroblast; [7]
  Population Apoptotic (%): 60%
  Population Healthy Nuclei (%): 52%
  Population Membrane Permeable-Phenotype (%): 35%
  Population Mitotic Cells (%): 40%
  Population Pyknosed Nuclei (%): 22%
  Total Cell Count: 129
Fibroblast; [8]
  Population Healthy Nuclei (%): 86%
  Population Pyknosed Nuclei (%): 7%
  Population Tubulin-Different-Phenotype (%): 15%
  Total Cell Count: 86
Fibroblast; [9]
  Population Apoptotic (%): 63%
  Population Healthy Nuclei (%): 45%
  Population Membrane Permeable-Phenotype (%): 15%
  Population Pyknosed Nuclei (%): 22%
  Total Cell Count: 96
Fibroblast; [10]
  Population Apoptotic (%): 100%
  Population Healthy Nuclei (%): 73%
  Population Membrane Permeable-Phenotype (%): 22%
  Population Mitotic Cells (%): 0%
  Population Pyknosed Nuclei (%): 1%
  Total Cell Count: 81
Fibroblast; [11]
  Population Apoptotic (%): 35%
  Population Healthy Nuclei (%): 59%
  Population Membrane Permeable-Phenotype (%): 26%
  Population Mitotic Cells (%): 64%
  Population Pyknosed Nuclei (%): 12%
  Population Tubulin-Different-Phenotype (%): 31%
  Total Cell Count: 130
Fibroblast; [12]
  Population Healthy Nuclei (%): 76%
  Population Membrane Permeable-Phenotype (%): 18%
  Population Mitotic Cells (%): 0%
  Population Pyknosed Nuclei (%): 0%
  Population Tubulin-Different-Phenotype (%): 24%
  Total Cell Count: 118
HEK-293T; [1]
  Population Apoptotic (%): 45%
  Population Healthy Nuclei (%): 23%
  Population Mitochondria Different-Phenotype (%): 76%
  Population Mitotic Cells (%): 54%
  Population Pyknosed Nuclei (%): 60%
  Total Cell Count: 175
HEK-293T; [2]
  Population Apoptotic (%): 9%
  Population Healthy Nuclei (%): 50%
  Population Mitotic Cells (%): 90%
  Population Pyknosed Nuclei (%): 43%
  Total Cell Count: 229
HEK-293T; [3]
  Population Apoptotic (%): 40%
  Population Healthy Nuclei (%): 32%
  Population Mitochondria Different-Phenotype (%): 84%
  Population Mitotic Cells (%): 60%
  Population Pyknosed Nuclei (%): 57%
  Total Cell Count: 230
HEK-293T; [4]
  Population Apoptotic (%): 9%
  Population Healthy Nuclei (%): 45%
  Population Mitotic Cells (%): 90%
  Population Pyknosed Nuclei (%): 50%
  Total Cell Count: 271
HEK-293T; [5]
  Population Healthy Nuclei (%): 21%
  Population Mitochondria Different-Phenotype (%): 41%
  Population Normal (%): 80%
  Population Pyknosed Nuclei (%): 60%
  Total Cell Count: 175
HEK-293T; [6]
  Population Apoptotic (%): 10%
  Population Healthy Nuclei (%): 66%
  Population Mitotic Cells (%): 89%
  Population Pyknosed Nuclei (%): 28%
  Total Cell Count: 294
HEK-293T; [7]
  Population Healthy Nuclei (%): 45%
  Population Hoechst High Intensity Objects (%): 14%
  Population Mitotic Cells (%): 51%
  Population Normal (%): 85%
  Population Pyknosed Nuclei (%): 45%
  Total Cell Count: 250
HEK-293T; [8]
  Population Apoptotic (%): 7%
  Population Healthy Nuclei (%): 71%
  Population Mitotic Cells (%): 92%
  Population Pyknosed Nuclei (%): 23%
  Total Cell Count: 374
HEK-293T; [9]
  Population Healthy Nuclei (%): 32%
  Population Hoechst High Intensity Objects (%): 25%
  Population Mitochondria Different-Phenotype (%): 26%
  Population Mitotic Cells (%): 51%
  Population Normal (%): 74%
  Population Pyknosed Nuclei (%): 46%
  Total Cell Count: 212
HEK-293T; [10]
  Population Apoptotic (%): 9%
  Population Healthy Nuclei (%): 82%
  Population Mitotic Cells (%): 90%
  Population Pyknosed Nuclei (%): 11%
  Total Cell Count: 546
HEK-293T; [11]
  Population Apoptotic (%): 40%
  Population Healthy Nuclei (%): 62%
  Population Mitochondria Different-Phenotype (%): 22%
  Population Mitotic Cells (%): 60%
  Population Pyknosed Nuclei (%): 27%
  Total Cell Count: 327
HEK-293T; [12]
  Population Apoptotic (%): 18%
  Population Healthy Nuclei (%): 85%
  Population Mitochondria Different-Phenotype (%): 4%
  Population Mitotic Cells (%): 82%
  Population Pyknosed Nuclei (%): 8%
  Total Cell Count: 620
U2OS; [1]
  Population Healthy Nuclei (%): 77%
  Population Pyknosed Nuclei (%): 10%
  Population Tubulin-Different-Phenotype (%): 9%
  Total Cell Count: 216
U2OS; [2]
  Population Healthy Nuclei (%): 82%
  Population Pyknosed Nuclei (%): 5%
  Population Tubulin-Different-Phenotype (%): 34%
  Total Cell Count: 70
U2OS; [3]
  Population Healthy Nuclei (%): 78%
  Population Pyknosed Nuclei (%): 11%
  Population Tubulin-Different-Phenotype (%): 9%
  Total Cell Count: 148
U2OS; [4]
  Population Healthy Nuclei (%): 86%
  Population Tubulin-Different-Phenotype (%): 11%
  Total Cell Count: 62
U2OS; [5]
  Population Healthy Nuclei (%): 82%
  Population Pyknosed Nuclei (%): 9%
  Population Tubulin-Different-Phenotype (%): 9%
  Total Cell Count: 218
U2OS; [6]
  Population Healthy Nuclei (%): 84%
  Population Pyknosed Nuclei (%): 5%
  Population Tubulin-Different-Phenotype (%): 31%
  Total Cell Count: 68
U2OS; [7]
  Population Healthy Nuclei (%): 80%
  Population Pyknosed Nuclei (%): 10%
  Total Cell Count: 174
U2OS; [8]
  Population Healthy Nuclei (%): 86%
  Population Pyknosed Nuclei (%): 7%
  Population Tubulin-Different-Phenotype (%): 15%
  Total Cell Count: 86
U2OS; [9]
  Population Healthy Nuclei (%): 87%
  Population Pyknosed Nuclei (%): 7%
  Total Cell Count: 229
U2OS; [10]
  Population Healthy Nuclei (%): 92%
  Population Tubulin-Different-Phenotype (%): 31%
  Total Cell Count: 80
U2OS; [11]
  Population Healthy Nuclei (%): 84%
  Population Pyknosed Nuclei (%): 8%
  Population Tubulin-Different-Phenotype (%): 5%
  Total Cell Count: 251
U2OS; [12]
  Population Healthy Nuclei (%): 85%
  Population Pyknosed Nuclei (%): 6%
  Population Tubulin-Different-Phenotype (%): 15%
  Total Cell Count: 131
